Compounds with a hit are over-represented: about 2% of the library has one in this group of screens.
ARFGAP1 inh: rat ARFGAP1 inhibition | inhibition, % at 16.5 µM | Arfgap1-stimulated ARF1 GTP hydrolysis, GDP FP detection | Q62848 | 360,000 tested, 0.26% active;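 active = inhibition above a per-plate limit, mean inhibition of low control wells plus 3 SD, cut at about 25% in these data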
Target sequence (Q62848 1-136 limits assumed): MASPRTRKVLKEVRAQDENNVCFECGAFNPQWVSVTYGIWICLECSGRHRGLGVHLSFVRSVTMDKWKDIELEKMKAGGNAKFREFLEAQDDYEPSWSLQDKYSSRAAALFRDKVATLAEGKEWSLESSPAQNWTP
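Material – truncated rat Arfgap1 GAP domain · Buffer or medium – HEPES-based buffer, pH 7.5 · Reagent – human ARF1(Δ1-17)-GTP substrate · Dosing – 16.5 µM single point, 1.26% DMSO · Schedule – GTP hydrolysis reaction 2 h at 25 °C · Technique – GDP detection by fluorescence polarization · Benchmarks – No-Arfgap1 wells (100%) versus DMSO full-reaction wells (0%) · Repeats – single replicate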
ASAP1 inh: ASAP1 ArfGAP inhibition; Q9ULH1; ASAP1-stimulated ARF1 GTP hydrolysis, GDP FP detection; inhibition, % at 16.5 µM; 360,000 tested, 0.19% active; AID 624377; in the data active = inhibition above about 25%
LEDGF integ inh: blocks HIV-1 LEDGF/p75-dependent DNA integration. 370,000 tested, 0.64% active. inhibition, % at 3.7 µM. TR-FRET IN-LEDGF/p75 DNA integration, Eu/Cy5. AID 743269;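 active = inhibition above the screen-wide mean plus 3 SD, cut at about 13% in these data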;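 also: signal is the Cy5 over europium emission ratio at 671 and 618 nm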
MBD2 inh: inhibitors of human MBD2 binding to methylated oligonucleotide; inhibition, % at 4.4 µM; Q9UBB5; TR-FRET; AID 686964; 370,000 tested, 0.31% active; in the data active = inhibition above about 13%
UHRF1 binding: blocks human UHRF1 binding to methylated DNA; Q96T88; UHRF1 binding to methylated oligo, TR-FRET; inhibition, % at 4.4 µM; 370,000 tested, 0.75% active; AID 687016; in the data active = inhibition above about 21%;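 also: UHRF1 SRA domain binding a hemimethylated CpG hairpin DNA probe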
TDP2 absorb: blocks human TDP2 phosphodiesterase activity; 370,000 tested, 0.34% active; inhibition, % at 12.8 µM; AID 720702; recombinant TDP2, T5PNP hydrolysis, p-nitrophenol absorbance 415 nm;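 active = inhibition above the mean of all tested compounds plus 3 SD, set per campaign, cut at about 25% in these data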
Target sequence (O95551 whole entry, looked up): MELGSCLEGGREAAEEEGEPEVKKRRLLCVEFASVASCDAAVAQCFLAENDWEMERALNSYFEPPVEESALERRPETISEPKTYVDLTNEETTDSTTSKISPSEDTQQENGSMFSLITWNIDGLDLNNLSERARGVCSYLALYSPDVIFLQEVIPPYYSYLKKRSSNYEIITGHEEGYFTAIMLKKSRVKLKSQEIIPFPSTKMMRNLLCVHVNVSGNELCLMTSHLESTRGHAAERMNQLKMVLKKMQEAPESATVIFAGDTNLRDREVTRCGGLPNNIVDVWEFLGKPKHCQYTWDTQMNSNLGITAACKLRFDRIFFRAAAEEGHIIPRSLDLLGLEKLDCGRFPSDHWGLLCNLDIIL
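Assay system: recombinant human TDP2 / Reagent: T5PNP substrate at 5 mM, a TopII-DNA adduct mimic / Measured by: epi absorbance from released p-nitrophenol / Evaluation: % inhibition relative to enzyme-containing and enzyme-free wells / Control set: enzyme-free and DMSO wells / Replicates: each compound tested once, singlicate / Schedule: enzyme reaction with compound for 2 h at 37 °C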
Large screens that a line does not name were inactive; ! = not active in a repeat.

CC(C)c1ccc(S(=O)(=O)N2CCN(CC(=O)c3ccc(O)c(O)c3)CC2)cc1	LEDGF integ inh 36.0
COc1ccc2c(c1)Cc1sc(NC(=O)c3ccccc3)nc1-2	none
O=C(Nc1ccc(Br)c(C(F)(F)F)c1)[C@@H]1CC=C[C@@H]2CCN(CC3CC3)C(=O)[C@@H]21	none (no result: ARFGAP1 inh, ASAP1 inh)
Cc1ccc(NC(=O)Cc2ccc(OC(F)F)cc2)c(S(=O)(=O)N2CCOCC2)c1	none (no result: ARFGAP1 inh, ASAP1 inh)
O=C(Nc1ccnn1C1CCN(C(=O)c2ccccc2C(F)(F)F)CC1)C1CC1	LEDGF integ inh 14.3
COC(=O)C1C(c2ccc(OC)c(OC)c2)NC(c2ccc(OC)c(OC)c2)C(C(=O)OC)S1(=O)=O (centres undefined)	UHRF1 binding 22.8
CCCc1cn(-c2ccc3c(c2)[C@]2(CC(=O)N(C)C2c2ccccc2)C(=O)N3CC(C)C)nn1 (some centres undefined)	none (no result: ARFGAP1 inh, ASAP1 inh)
COc1cc(/C=C2\SC(N)=NC2=O)cc(Cl)c1O	none
CCOC(=O)c1ccc2c(c1)C1C=CCC1C(C(=O)OCC)N2 (centres undefined)	none
COc1ccccc1NC=C1C(=O)OC(C)(C)OC1=O	none
CCOC(=O)c1sc2nc(OCc3cccnc3)cc(C)c2c1N	MBD2 inh 25.4, UHRF1 binding 55.4
CCCSC1=N/C(=C\c2ccsc2)C(=O)S1	none
CCOc1ccc(Br)cc1S(=O)(=O)Nc1cccc(S(=O)(=O)N(C)c2ccccc2)c1	UHRF1 binding 22.9
CC(C)CCN(CCC(C)C)C(CO)(CO)CO	UHRF1 binding 21.5
C=CCN1[C@H](C)COc2cccc(N3CCSCC3)c2S1(=O)=O	none (no result: ARFGAP1 inh, ASAP1 inh)
Cc1ccc(SCCNC(=O)/C=C/c2ccccc2Cl)cc1	UHRF1 binding 27.4
O=C(C[C@@H]1C[C@@H]2c3cc(NS(=O)(=O)c4ccc(F)cc4)ccc3O[C@@H]2[C@H](CO)O1)NCc1ccc(Oc2ccccc2)cc1	UHRF1 binding 23.4
CCOC(=O)C(Cc1ccc(OC)c([N+](=O)[O-])c1)NC(=O)CCC(=O)Nc1ccc(OC)cc1 (centres undefined)	UHRF1 binding 27.6
Cc1ccc(SCCC(=O)Nc2ccccc2C(=O)NC(C)C)cc1	UHRF1 binding 22
Cc1cc(C(=O)OCC(=O)Nc2cccc(S(N)(=O)=O)c2)c2ccccc2n1	UHRF1 binding 22.7
O=C(CCc1ccc(O)c(O)c1)N/N=C/c1cc2c(cc1[N+](=O)[O-])OCO2	LEDGF integ inh 53, UHRF1 binding 28
Cc1ccc(C(=O)NC2CCCCN(Cc3ccccc3C)C2=O)cc1 (centres undefined)	none (no result: ARFGAP1 inh, ASAP1 inh)
O=C(O)CCNc1ccc(NCCC(=O)O)c2c1C(=O)c1ccccc1C2=O	UHRF1 binding 40
Cn1c(=O)c2cc(NC(=O)Nc3cccnc3)ccc2n1Cc1ccc(Cl)cc1	none
O=C(CN1CCN(c2ccccc2F)CC1)c1ccc(O)c(O)c1	LEDGF integ inh 63.9
O=c1cc(-c2ccccc2)oc2c1ccc1ccccc12	none
CCCCNc1nc(Cl)nc(Nc2ccc(C)cc2)n1	UHRF1 binding 21.3
C/C(=N\NC(=O)c1nc2ccccn2c1C)c1ccc2c(c1)OCO2	none
O=[N+]([O-])c1cccc2c1ccc1ncccc12	UHRF1 binding 49.0
O=C1C=C(c2c(O)ccc3ccccc23)c2ccccc2C1=O	none
Cc1ccccc1-c1nnc2n1N=C(c1ccc(O)c(O)c1)CS2	none (no result: ARFGAP1 inh, ASAP1 inh)
CC(=O)N[C@@H](C)CCc1ccc(Oc2ccc(OC(C)C)nc2)cc1	none (no result: ARFGAP1 inh, ASAP1 inh)
O=C(COC(=O)c1ccccc1O)NC(=O)c1ccc(OC(F)F)cc1	none
COc1cccc(N(CC(=O)NCCSc2ccc(Cl)cc2)S(C)(=O)=O)c1	UHRF1 binding 27.1
CCOC(=O)c1csc(NC(=O)C2CCCN(S(=O)(=O)c3ccc(C)cc3)C2)n1 (centres undefined)	none (no result: ARFGAP1 inh, ASAP1 inh)
OCCNc1ncnc2c1ncn2[C@H]1CN(Cc2cccs2)C[C@@H](CO)O1	UHRF1 binding 26
COc1ccc(/C=C2\SC(N)=NC2=O)cc1Br	none
O=C(C1CCN(S(=O)(=O)c2ccc3[nH]c(=O)oc3c2)CC1)N1CCCN(Cc2ccccc2)CC1	none (no result: ARFGAP1 inh, ASAP1 inh)
CCc1ccc2nc3nc(C)cc(C)c3c(N)c2c1	UHRF1 binding 22.2
Cc1ccccc1N1CCN(C2CCCN(C(=O)c3csc(C(C)C)n3)C2)CC1 (centres undefined)	LEDGF integ inh 15.0
Cc1ccc2nc3c(c(C(=O)O)c2c1)CCC3	UHRF1 binding 21.4
CC(C)(C)OC(=O)NCc1ccccc1/C=C/S(=O)(=O)NCc1ccc(F)cc1	none (no result: ARFGAP1 inh, ASAP1 inh)
COc1ccc(-c2[nH][nH]c(=O)c2NC(=O)c2ccccc2Br)cc1	none
Cc1ccccc1N1CC(=O)N(c2ccccc2C)CC1=O	none
Nc1c(-c2ccccc2)nc2ncccn12	none
CCC(=O)Nc1ccc(C(=O)NNC(=O)c2cc(OC)c(OC)c(OC)c2)cc1	none
CCCCNS(=O)(=O)c1ccc2nc(SCC(=O)Nc3sccc3C#N)[nH]c2c1	ASAP1 inh 27
Cc1noc(C)c1S(=O)(=O)Nc1ccc(C(=O)NC2CCCCCC2)cc1	UHRF1 binding 21
COc1ccc(CNC(=O)N[C@@H](CC(C)C)C(=O)O)cc1OC	UHRF1 binding 25.7
CCCC1CCC2(CCC(=O)N2CCC#N)CC1 (centres undefined)	none (no result: ARFGAP1 inh, ASAP1 inh)
Cc1ccc(-n2[nH]c3c4c(ccc3c2=O)C(=O)c2ccccc2C4=O)cc1	UHRF1 binding 27
CCCN(CCC)Cc1cc(=O)oc2cc3c(cc12)CCC3	UHRF1 binding 31
O=C(CSc1nnnn1C1CCCCC1)Nc1ccc(F)cc1	none
COc1cc2c(cc1OC)C(C(=O)N(C)Cc1ccccc1)C(c1cccnc1)N(C)C2=O (centres undefined)	UHRF1 binding 38.2
Cc1ccc(N=Cc2cc3c(cc2[N+](=O)[O-])OCO3)cc1[N+](=O)[O-]	LEDGF integ inh 15
COc1nc(OC)nc(N2CCC(C(=O)NCc3ccccc3OC)CC2)n1	none (no result: ARFGAP1 inh, ASAP1 inh)
COc1cc(NC(=O)c2cc(C)on2)cc(C(=O)Nc2cccc(C(F)(F)F)c2)c1	UHRF1 binding 93!
O=C1N(Cc2ccccc2)c2ccccc2C12CCCc1oc(CCc3ccccc3)nc12 (centres undefined)	none (no result: ARFGAP1 inh, ASAP1 inh)
Nn1c(SCc2cccc3ccccc23)nnc1-c1n[nH]c2c1CCC2	none (no result: ARFGAP1 inh, ASAP1 inh)
COC(=O)C1=C(C)NC(=S)NC1c1ccc(-c2ccccc2C(=O)OC)o1 (centres undefined)	UHRF1 binding 21.9

Bioassay records: PubChem BioAssay, The Scripps Research Institute Molecular Screening Center
